Source: ChEMBL document CHEMBL3046215, “Aliphatic ketones from Ruta chalepensis (Rutaceae) induce paralysis on root knot nematodes” (J Agric Food Chem, 2011)
Values after ≈ are worked out from the molar mass of the structure shown.

Columns and labels:
Format in all cases: functional, organism-based
Meloidogyne incognita [1] = test: Nematicidal activity against second-stage juvenile Meloidogyne incognita (root-knot nematode) assessed as paralysis measured after 1 hr
Method in brief: (§1)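 Compounds diluted from ethanol stocks into water with Tween 20 (final ≤1% ethanol, ≤0.3% Tween). Motile vs paralyzed scored microscopically; Schneider-Orelli correction for water-control paralysis; EC50 by log-logistic regression; six replicates, two experiments.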

Meloidogyne javanica [2] = test: Nematicidal activity against second-stage juvenile Meloidogyne javanica (root-knot nematode) assessed as paralysis measured after 1 hr; method in brief: as §1
Meloidogyne incognita [3] = test: Nematicidal activity against second-stage juvenile Meloidogyne incognita (root-knot nematode) assessed as paralysis measured after 1 day; details: 24 h; method in brief: as §1
Meloidogyne javanica [4] = test: Nematicidal activity against second-stage juvenile Meloidogyne javanica (root-knot nematode) assessed as paralysis measured after 1 day; details: 24 h; method in brief: as §1

Row | SMILES | EC50 (Meloidogyne incognita [1]) [µg/mL] | EC50 (Meloidogyne javanica [2]) [µg/mL] | EC50 (Meloidogyne incognita [3]) [µg/mL] | EC50 (Meloidogyne javanica [4]) [µg/mL]
1 | CCCCCCCCCC(C)=O [METHYL NONYL KETONE] | > 500 | > 500 | 20.6 (≈ 121 µM) | 22.5 (≈ 132 µM)
2 | CCCCCCCC(C)O (stereo not drawn) [2-NONANOL] | 130 (≈ 899 µM) | 178 (≈ 1230 µM) | 108 (≈ 746 µM) | 137 (≈ 950 µM)
3 | CCCCCCCCCCC(C)=O [2-DODECANONE] | > 500 | > 500 | 33.8 (≈ 183 µM) | 59.9 (≈ 325 µM)
4 | CCCCCCCCC(C)=O [2-DECANONE] | 235 (≈ 1500 µM) | > 500 | 55.6 (≈ 356 µM) | 55.9 (≈ 358 µM)
5 | CCCCCCCCOC(C)=O [OCTYL ACETATE] | 61.6 | 111 | 37.3 | 61.4
6 | CCCCCCCCCCCC(C)=O [2-TRIDECANONE] | > 500 | > 500 | 204 (≈ 1030 µM) | 200 (≈ 1010 µM)
7 | CCCCCCCC(C)=O [2-NONANONE] | 279 (≈ 1960 µM) | 357 (≈ 2510 µM) | 118 (≈ 832 µM) | 119 (≈ 837 µM)
